Measured values published in ChEMBL document CHEMBL1909598, “Synthesis of purine-scaffold fluorescent probes for heat shock protein 90 with use in flow cytometry and fluorescence microscopy” (Bioorg Med Chem Lett, 2011).
Calls of active or inactive are those of the source. The rule behind the calls is not given here.

How the values were obtained:
[1] = target: T1, Heat shock protein HSP90 (Homo sapiens) (UniProt P07900+P08238); test: Binding affinity to Hsp90 in human MOLM13 cells assessed as staining of live cells at 1 uM after 4 hrs using DAPI staining by flow cytometry analysis; type: cell-based; conditions: MOLM-13
Method in brief: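 MOLM-13 cells exposed to each fluorescent derivative at 1 μM, 37°C, 4 h. Binding to live cells (DAPI negative) read by flow cytometry as mean fluorescence intensity.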

[2] = target: T1, Heat shock protein HSP90 (Homo sapiens); test: Inhibition of Hsp90 in human MOLM13 cells assessed as Raf1 degradation at 1 uM after 24 hrs using horseradish peroxidase by Western blot analysis; type: cell-based; conditions: MOLM-13
Method in brief: (§1)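 MOLM-13 cells treated with derivatives at 1 μM for 24 h. Steady-state mFLT3 and Raf-1 levels read by Western blot, with β-actin as the loading control.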

[3] = system: MV4-11; test: Drug uptake in human MV4-11 cells assessed as intracellular localization at 1 uM after 24 hrs by DAPI staining based confocal fluorescence microscopy; type: ADME, cell-based; conditions: mv4-11, 24 h
Method in brief: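 MV4-11 cells given 1 μM probe at 37°C for 24 h, then fixed. Cells stained with Na⁺/K⁺-ATPase α1 antibody plus Alexa Fluor 568 secondary as the surface marker. DAPI used to mark non-viable cells. Imaged by confocal microscopy.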

[4] = target: Receptor-type tyrosine-protein kinase FLT3 (Homo sapiens) (UniProt P36888); test: Inhibition of Hsp90 in human MOLM13 cells assessed as FLT3 mutant degradation at 1 uM after 24 hrs using horseradish peroxidase by Western blot analysis; type: cell-based; conditions: MOLM-13; method in brief: as §1
Receptor-type tyrosine-protein kinase FLT3 (Homo sapiens), sequence (P36888 whole entry): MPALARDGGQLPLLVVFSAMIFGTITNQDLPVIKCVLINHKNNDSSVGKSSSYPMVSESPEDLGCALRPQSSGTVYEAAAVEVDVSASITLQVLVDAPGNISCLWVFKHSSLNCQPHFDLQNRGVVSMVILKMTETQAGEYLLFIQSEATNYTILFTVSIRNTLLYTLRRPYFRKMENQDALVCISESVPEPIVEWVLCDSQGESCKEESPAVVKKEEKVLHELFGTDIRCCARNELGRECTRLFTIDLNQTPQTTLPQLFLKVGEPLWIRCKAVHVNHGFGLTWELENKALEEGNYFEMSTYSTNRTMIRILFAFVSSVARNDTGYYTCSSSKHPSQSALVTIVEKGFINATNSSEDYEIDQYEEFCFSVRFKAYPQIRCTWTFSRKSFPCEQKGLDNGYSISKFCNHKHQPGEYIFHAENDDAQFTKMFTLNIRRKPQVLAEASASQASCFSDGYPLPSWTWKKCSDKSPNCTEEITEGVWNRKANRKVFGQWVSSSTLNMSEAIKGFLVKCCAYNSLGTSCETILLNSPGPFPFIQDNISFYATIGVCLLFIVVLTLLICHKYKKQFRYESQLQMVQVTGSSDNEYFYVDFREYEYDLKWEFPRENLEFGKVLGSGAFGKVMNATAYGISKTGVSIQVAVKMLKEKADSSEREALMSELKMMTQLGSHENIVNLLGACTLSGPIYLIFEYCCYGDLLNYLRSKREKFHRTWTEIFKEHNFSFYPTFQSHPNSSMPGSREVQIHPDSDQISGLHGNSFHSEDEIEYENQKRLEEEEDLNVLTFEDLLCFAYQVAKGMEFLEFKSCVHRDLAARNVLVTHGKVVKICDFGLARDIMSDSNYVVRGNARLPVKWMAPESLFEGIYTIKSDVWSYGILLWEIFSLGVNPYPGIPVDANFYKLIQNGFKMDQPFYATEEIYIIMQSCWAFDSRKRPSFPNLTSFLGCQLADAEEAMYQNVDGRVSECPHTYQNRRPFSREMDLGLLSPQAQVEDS

[5] = target: T1, Heat shock protein HSP90 (Homo sapiens); test: Inhibition of Hsp90 in human MOLM13 cells assessed as decrease in cell viability after 24 hrs using DAPI staining by flow cytometry analysis; type: cell-based; conditions: MOLM-13
Method in brief: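 MOLM-13 cells exposed to derivatives at 1 μM, 37°C, 24 h. Viability scored by DAPI exclusion.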

[6] = Drug uptake in human lymphocytes assessed as CD45 staining of cells at 1 uM after 1 hr using 7-AAD staining by flow cytometry analysis; type: ADME, cell-based; conditions: lymphocyte
[7] = system: MV4-11; test: Drug uptake in human MV4-11 cells assessed as CD45 staining of cells at 1 uM after 30 mins using 7-AAD staining by flow cytometry analysis; type: ADME, cell-based; conditions: mv4-11, 0.5 h
[8] = system: MOLM-13; test: Drug uptake in human MOLM13 cells assessed as CD45 staining of cells at 1 uM after 1 hr using 7-AAD staining by flow cytometry analysis; type: ADME, cell-based; conditions: molm-13, 1 h

| Activity [1] | inhibition [2] | Drug uptake [3] | inhibition [4] | Drug uptake [6] | Drug uptake [7] | Drug uptake [8] | Structure (SMILES) | inhibition [5] |
| --- | --- | --- | --- | --- | --- | --- | --- | --- |
| Active | Active | Active | Active |  |  |  | Nc1ncnc2c1nc(Sc1cc3c(cc1I)OCO3)n2CCCNCCCCCCNc1ccc([N+](=O)[O-])c2nonc12 | Active |
| Active | Active | Active | Active | Not Active | Active | Active | CC(C)N(CCCn1c(Sc2cc3c(cc2I)OCO3)nc2c(N)ncnc21)C(=S)Nc1ccc(-c2c3ccc(=O)cc-3oc3cc(O)ccc23)c(C(=O)O)c1 | Active |
